The target in data set [1] is T1, Growth hormone secretagogue receptor type 1 (Homo sapiens, UniProt Q92847). Nature of the data set: Displacement of [125I]-His-ghrelin from human ghrelin receptor expressed in COS7 cells incubated for 75 mins by scintillation counting based assay. The format is cell-based, COS-7. Background: Loss of bound radioactivity is the signal in a displacement assay; it reports binding, not function.

Data set [2] deals with T1, Growth hormone secretagogue receptor type 1. Nature of the data set: Ratio of EC50 of ghrelin to EC50 of compound at human ghrelin receptor expressed in COS 7 cells using [2-3H]myo-inositol by inositol triphosphate turnover assay. The format is functional, cell-based.
Data set [3] has the same target. Nature of the data set: Agonist activity at human ghrelin receptor expressed in COS 7 cells using [2-3H]myo-inositol by inositol triphosphate turnover assay relative to untreated control. It counts as functional, cell-based. An outline of the steps: (§1)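 Stimulated with seven to nine peptide concentrations, stopped by aspirating medium. Lysate supernatant purified on anion-exchange resin. Emax = difference between constitutive activity and activity at maximal peptide effect; EC50 = half-maximal concentration.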

Data set [4] has the same target. Nature of the data set: Activation of human ghrelin receptor expressed in COS 7 cells using [2-3H]myo-inositol by inositol triphosphate turnover assay. It counts as functional, cell-based. Summed up:
as §1

Data set [5] has the same target. Nature of the data set: Agonist activity at FLAG-tagged human ghrelin receptor expressed in COS 7 cells using [2-3H]myo-inositol by inositol triphosphate turnover assay. It counts as functional, cell-based. Summed up:
(§2)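 COS7 cells transiently or stably (hygromycin B 0.4 mg/mL) transfected with receptor; transient cells exposed 14 h to receptor DNA with metafectene. Day after transfection/seeding, labelled with [2-3H]myo-inositol (2 μCi/mL), then stimulated with seven to nine peptide concentrations; stopped by aspirating medium, lysate supernatant purified on anion-exchange resin. EC50 = half-maximal effect; Emax = difference between constitutive activity and maximal-effect activity.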

The target in data set [6] is Growth hormone secretagogue receptor type 1 (Homo sapiens, UniProt Q92847, F119S). Kind of data set: Agonist activity at FLAG-tagged human ghrelin receptor Phe119:Ser mutant expressed in COS 7 cells using [2-3H]myo-inositol by inositol triphosphate turnover assay. The format is functional, cell-based.
Chain of Growth hormone secretagogue receptor type 1 (Homo sapiens, UniProt Q92847, F119S) (Q92847 whole entry F119S): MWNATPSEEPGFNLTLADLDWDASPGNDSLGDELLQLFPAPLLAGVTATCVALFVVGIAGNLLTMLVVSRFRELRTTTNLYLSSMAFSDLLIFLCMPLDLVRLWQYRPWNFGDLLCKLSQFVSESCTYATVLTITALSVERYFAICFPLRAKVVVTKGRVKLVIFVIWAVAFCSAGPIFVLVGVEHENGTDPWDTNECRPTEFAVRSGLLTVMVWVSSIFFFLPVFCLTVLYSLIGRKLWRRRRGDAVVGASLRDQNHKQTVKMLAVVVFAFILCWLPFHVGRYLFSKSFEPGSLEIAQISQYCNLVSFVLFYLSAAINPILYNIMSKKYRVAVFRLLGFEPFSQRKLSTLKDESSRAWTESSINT
The target in data set [7] is Growth hormone secretagogue receptor type 1 (Homo sapiens, UniProt Q92847, S123A). Nature of the data set: Agonist activity at FLAG-tagged human ghrelin receptor Ser123:Ala mutant expressed in COS 7 cells using [2-3H]myo-inositol by inositol triphosphate turnover assay. It counts as functional, cell-based. Summed up:
as §2

For data set [8], the system named is Rattus norvegicus. Nature of the data set: Toxicity in rat assessed as decrease in water consumption at 1 nmol, icv measured over 120 mins. It counts as organism-based. The conditions noted are these: in vivo, icv_or_intrathecal, 2 h.
For data set [9], the system named is Rattus norvegicus. Nature of the data set: Toxicity in rat assessed as decrease in activity at 1 nmol, icv measured over 120 mins. It counts as organism-based. The conditions noted are these: in vivo, icv_or_intrathecal, 2 h.

The structures appear in SMILES notation. pEC50, pIC50, pKi: −log10 of the molar value. Where a SMILES comes first, the peptide text is derived from it. [ ]: non-standard residue; d: D form. d1Nal = N[C@H](Cc1cccc2ccccc12)C(=O)O; Phg = N[C@H](C(=O)O)c1ccccc1

T1 sequence (Q92847 whole entry): as the sequence (Q92847 whole entry F119S) above, with S119F counted along it
Chain of Growth hormone secretagogue receptor type 1 (Homo sapiens, UniProt Q92847, S123A) (Q92847 whole entry S123A): as the sequence (Q92847 whole entry F119S) above, with S119F, S123A counted along it

As usually defined, the pKi is the negative decadic logarithm of the Ki, by convention in mol/L. The low end stands for a high Ki, the high end for a low Ki. In [1], `CC(C)C[C@H](NC(=O)[C@H](CC(C)C)NC(=O)[C@@H](Cc1cccc2ccccc12)NC(=O)[C@H](Cc1ccccc1)NC(=O)[C@@H](Cc1c[nH]c2ccccc12)NC(=O)[C@@H](N)CCCCN)C(N)=O` had a pKi of 6.61. The Ratio EC50 in [2] turned out to be 12.8. In data set [3], this compound had an Emax of 54%.

In general, pEC50 refers to the EC50 on a negative log10 scale, so that one unit is a factor of ten. Lower therefore signals a large EC50. In general, pIC50 refers to −log10 of the IC50, conventionally taken in molar units. Read a high pIC50 as a low IC50. In [4], `CC(C)C[C@H](NC(=O)[C@H](CC(C)C)NC(=O)[C@@H](Cc1ccc(C(=O)c2ccccc2)cc1)NC(=O)[C@H](Cc1ccccc1)NC(=O)[C@@H](Cc1c[nH]c2ccccc12)NC(=O)[C@@H](N)CCCCN)C(N)=O` had a negative logarithm of the EC50 (pEC50) of less than 6.00. In data set [1], this compound gave a pIC50 not above 6.00. In [2], the Ratio EC50 was more than 700.

Regarding `CC(C)C[C@H](NC(=O)[C@H](CC(C)C)NC(=O)[C@@H](Cc1c[nH]c2ccccc12)NC(=O)[C@@H](NC(=O)[C@@H](Cc1cccc2ccccc12)NC(=O)[C@@H](N)CCCCN)c1ccccc1)C(N)=O` (H-K[d1Nal][Phg][dW]LL-NH2), in data set [4], the pEC50 is less than 6.00.

Consider `CC(C)C[C@H](NC(=O)[C@H](CC(C)C)NC(=O)[C@@H](Cc1cccc2ccccc12)NC(=O)[C@H](Cc1ccccc1)NC(=O)[C@@H](Cc1cccc2ccccc12)NC(=O)[C@@H](N)CCCCN)C(N)=O`, for which the pEC50 in data set [4] is less than 6.00.

`CC(C)C[C@H](NC(=O)[C@H](CC(C)C)NC(=O)[C@H](NC(=O)[C@H](Cc1ccccc1)NC(=O)[C@@H](Cc1c[nH]c2ccccc12)NC(=O)[C@@H](N)CCCCN)C(c1ccccc1)c1ccccc1)C(N)=O` had a pEC50 in [4] of less than 6.00. This compound gave a pIC50 in data set [1] not above 6.00. Moreover, the Ratio EC50 in data set [2] was more than 700.

With `CC(C)C[C@H](NC(=O)[C@H](CC(C)C)NC(=O)[C@@H](Cc1ccc(-c2ccccc2)cc1)NC(=O)[C@H](Cc1ccccc1)NC(=O)[C@@H](Cc1c[nH]c2ccccc12)NC(=O)[C@@H](N)CCCCN)C(N)=O`, the pEC50 in data set [4] was less than 6.00. In addition, the pIC50 in data set [1] was not above 6.00. For the same compound, the Ratio EC50 in [2] is more than 700.

With `CC(C)C[C@H](NC(=O)[C@H](CC(C)C)NC(=O)[C@@H](Cc1ccc2ccccc2c1)NC(=O)[C@H](Cc1ccccc1)NC(=O)[C@@H](Cc1c[nH]c2ccccc12)NC(=O)[C@@H](N)CCCCN)C(N)=O`, the pEC50 in data set [5] is 8.14; in data set [6] it was 7.87; in data set [7] it was 8.17. Also, the negative logarithm of the Ki (pKi) in [1] was 6.63. Further, the Ratio EC50 in data set [2] was found to be 9. Moreover, the Emax in data set [3] came out at 156%.

For the compound `CC(C)C[C@H](NC(=O)[C@H](CC(C)C)NC(=O)[C@@H](Cc1c[nH]c2ccccc12)NC(=O)[C@H](Cc1ccccc1)NC(=O)[C@@H](Cc1cccc2ccccc12)NC(=O)[C@@H](N)CCCCN)C(N)=O`, the Activity entry in the data set with Rattus norvegicus [8] and in the data set with Rattus norvegicus [9] was “Toxic” in each case.
